Screening data as filed in PubChem BioAssay.
Compounds with a hit are over-represented: about 3% of the library has one in this group of screens.
PLCb3 inh = human PLC-beta3 inhibitors, primary screen, biochemical, fluorescence; Purified PLC-beta3, fluorogenic substrate; inhibition, % at 12.2 µM; 0.18% of 370,000 active; in the data active means inhibition above about 11%;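 further: 0% = median of compound wells on plate and 100% = full blocker control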
PLCg1 inh = PLC-gamma1 enzyme inhibitors, primary screen, biochemical, fluorescence, purified enzyme; 1-phosphatidylinositol 4,5-bisphosphate phosphodiesterase gamma-1 (Homo sapiens), P19174; fluorogenic substrate; inhibition, % at 12.2 µM; 0.84% of 370,000 active; AID 720700, 2013; in the data active means inhibition above about 9.5%
proKLK7 act = proKLK7 zymogen activators, primary screen, biochemical, fluorescence intensity; Kallikrein-7 (Homo sapiens), P49862; 0.9% of 370,000 active; purified proKLK7, EDANS-DABCYL substrate fluorescence; 100% is mature enzyme control, 0% vehicle; activation, % at 7 µM;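 active means activation above the mean of all tested compounds plus 3 SD, computed per campaign excluding outliers beyond control limits, cut at about 13% in these data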
Target sequence (P49862 whole entry, looked up): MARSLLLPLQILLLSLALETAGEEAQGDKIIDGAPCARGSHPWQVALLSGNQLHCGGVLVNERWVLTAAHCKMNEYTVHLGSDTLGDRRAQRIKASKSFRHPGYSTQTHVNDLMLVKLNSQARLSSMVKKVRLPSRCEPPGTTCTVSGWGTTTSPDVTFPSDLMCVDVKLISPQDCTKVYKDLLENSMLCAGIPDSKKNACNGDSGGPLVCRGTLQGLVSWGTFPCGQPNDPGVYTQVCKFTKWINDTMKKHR
DDE Tn7 FP inh = inhibitors of Tn7 peptide binding to fibrin DD(E), primary screen, biochemical, fluorescence polarization, human fibrin, Tn7 probe; Fibrinogen beta chain (Homo sapiens), P02675; FP displacement of FITC-Tn7 peptide from fibrin DD(E); 0% = median of compound wells per plate; inhibition, % at 8.3 µM; 0.13% of 370,000 active; AID 720508, 2013;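 active means inhibition above the mean of compounds falling within the control limits plus 3 SD of them, cut at about 14% in these data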;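 further: 0% = plate median of compound wells and 100% = 10 µM Aha-Tn7 peptide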
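System: human fibrin DD(E); quantity: Fibrin-DD(E) at 2 µM final; also added: fluorescent Tn7 probe at 0.1 µM; compound dosing: single nominal test concentration of 8.3 µM per compound; schedule: 10 min preincubation, 3 h with tracer, room temperature; detection: fluorescence polarization of the labelled Tn7 tracer; repeats: one replicate per compound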
CendR NRP1 mod = modulators of CendR peptide binding to NRP-1, primary screen, biochemical, fluorescence polarization, uHTS; Neuropilin-1 (Homo sapiens), O14786; FAM-RPARPAR peptide binding to NRP-1; inhibition, % at 25 µM; 0.85% of 360,000 active; AID 602438, 2012;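 active means inhibition or corrected inhibition above about 18%, plus a signal ratio from 0.5 to 1.5, limit read from the data, passing the limit was not always enough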
Tn6 DDE FP = inhibitors of Tn6 peptide binding to fibrin DD(E), primary screen, biochemical, fluorescence polarization, human fibrin, Tn6 probe; Fibrinogen beta chain (Homo sapiens), P02675; Fibrin DD(E) TRITC-Tn6 fluorescence polarization displacement; 0.21% of 370,000 active; inhibition, % at 8.3 µM;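 active means inhibition above a per-campaign cutoff: mean of compounds within control limits plus 3 SD, cut at about 15% in these data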;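 further: 0% = median of all compound wells on the plate and 100% = blocking peptide control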
DDE Tn6 FP ctr = counter-screen hit for Tn6 peptide-fibrin DD(E) binding disruption; TRITC-Tn6 fluorescence polarization displacement; 0% = median of compound wells, not DMSO; shares compounds with Tn6 DDE FP; 2% of 680 active; inhibition, % at 8.3 µM;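 active means inhibition above the mean of test compounds lying between the control limits plus 3 SD of those, cut at about 14% in these data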;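 further: 0% = median of compound wells and 100% = wells with Aha-Tn7 blocking peptide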
DDE Tn6 confirm = inhibitors of Tn6 peptide binding to fibrin DD(E), confirmation, biochemical, fluorescence polarization, human fibrin, Tn6 probe. FP displacement of TRITC-Tn6 peptide from DD(E); 0% = per-plate median of test wells. shares compounds with Tn6 DDE FP. inhibition, % at 8.3 µM. 10% of 680 active. AID 720631, 2013;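 active means inhibition above the mean of compounds lying within the control limits plus 3 SD, cut at about 16% in these data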;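 further: 100% = high control wells holding a competing inhibitor peptide at 10 µM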
* hit, by the source's call; i = inactive; x = no result shown; + = active, no number.

SMILES	PLCb3 inh	PLCg1 inh	proKLK7 act	DDE Tn7 FP inh	CendR NRP1 mod	Tn6 DDE FP	DDE Tn6 FP ctr	DDE Tn6 confirm
Cc1cc(N2C(=O)C(=O)/C(=C(/O)c3ccccc3)C2c2cccs2)no1 (configuration not stated)	-0.5	-1.8	0.1	7.4	-5.9	20.8*	4.7	-1.2
CN1/C(=C\C=C2/SC(=S)NC2=O)C(C)(C)c2ccccc21	-245.6	-206.8	-2.1	-107.1	132.3	70.2*	-94.8	57.4*
O=[n+]1c2c(n([O-])c3cc(F)c(N4CCCC4)cc31)CCC2	-244.1	-180.0	7.7	11.6	125.9	15.6*	4.2	17.1*
Fc1cccc(/C=N/Nc2ncnc3nc[nH]c23)c1	3.0	4.6	-0.3	2.5	-5.7	2.7	x	x
COP(=O)(O)C(Cc1ccccc1)NC(=O)OCc1ccccc1 (configuration not stated)	0.4	1.6	-0.3	-3.7	x	2.8	x	x
COc1cc2c(c(OC)c1OC)-c1c(cc3c(c1OC)OCO3)C[C@H](C)[C@@](C)(O)C2	2.2	1.4	0.2	3.4	-15.9	1.4	x	x
COC(CNC(=O)c1ccc2nc(-c3ccccc3)c(-c3ccccc3)nc2c1)OC	-39.8	-28.8	-8.4	-6.9	4.5	-0.5	x	x
COc1cccc2c1C(=O)c1c(O)c3c(c(O)c1C2=O)CC(O)(C(C)=O)CC3OC1CC(N(C)C)C(O)C(C)O1 (configuration not stated)	-104.6	-69.3	0.7	11.3	144.0	+	-7.3	93.2*
O=C(COC(=O)c1ccccc1Cc1ccccc1)Nc1ccc(SC(F)F)cc1	-6.9	-4.3	0.6	-4.5	-0.6	15.6*	-1.2	-20.5
O=S(=O)(CC1NCc2cc(F)ccc21)NCCc1ccccc1 (configuration not stated)	-11.1	-6.7	-0.3	-2.7	x	-6.8	x	x
O=C(NCCCN1CCOCC1)C(=O)NCc1ccccc1	-4.9	-2.2	-0.8	0.2	6.8	0.7	x	x
CC(C)(C)N1Cc2nnn(Cc3ccccc3)c2-c2ccccc2S1(=O)=O	1.2	3.3	0.1	-0.9	x	5.1	x	x
CCOc1ccc2[nH]c(=O)c(CN(Cc3nnnn3Cc3ccco3)C3CCCCC3)cc2c1	-60.1	-50.7	3.0	-0.3	-59.0	-0.3	x	x
COc1ccccc1CNC(=O)C[C@H]1CC[C@H]2[C@@H](COc3ccc(NC(=O)Nc4ccccc4)cc3C(=O)N2C)O1	5.9	8.0	0.0	-2.0	x	-7.3	x	x
Oc1cc2c(cc1O)C1c3ccc(O)c(O)c3OCC1(O)C2 (configuration not stated)	3.1	2.3	11.7	-3.6	20.7	33.4*	-4.5	20.7*
COc1ccc(C=NNC(=O)c2cc(-c3ccc(C)c(C)c3)n[nH]2)cc1OCc1ccccc1	-34.8	-16.6	1.3	-5.5	x	16.3*	1.9	2.1
Cc1ccc(C(=O)N2CCCC(C(F)(F)F)C2)cc1S(=O)(=O)N1CCCCC1 (configuration not stated)	-1.7	1.7	0.6	-4.0	11.4	16.3*	1.5	-8.4
CC1=C(C(N)=O)S(=O)(=O)c2ccccc21	-16.5	-6.6	0.6	-5.2	5.7	-2.0	x	x
Cc1cc(CN(C)C(=O)CC2C(=O)NCCN2Cc2ccc(-c3ccccc3)cc2)on1 (configuration not stated)	-24.4	-12.6	0.3	2.1	4.8	15.9*	-2.3	-13.8
C/C(=C\C(=O)c1ccccc1)Nc1ccc(O)cc1	-29.6	-24.4	0.0	-5.9	1.1	17.0*	-5.9	-7.0
O=C(CSc1nnc(-c2cccnc2)n1C1CCCCC1)N1CCCC1	0.9	1.8	0.4	2.2	x	-4.7	x	x
CC(=O)Nc1nc2ncccn2c1-c1ccccc1	i	i	9.6	6.3	x	4.2	x	x
Cc1ccc(C(=O)n2cnc3ccccc32)cc1C	-0.8	-3.1	-0.4	-0.1	11.3	15.9*	3.9	3.1
C[n+]1cc2c3c(ccc2c2ccc4cc5c(cc4c21)OCO5)OCO3	-48.8	-37.3	-1.0	9.8	x	27.4*	2.7	19.9*
CC1(C)CCN2CCC(C)(C)c3c(O)ccc1c32	-57.9	-45.7	0.5	8.0	-101.8	30.4*	2.3	4.1
SMILES	PLCb3 inh	PLCg1 inh	proKLK7 act	DDE Tn7 FP inh	CendR NRP1 mod	Tn6 DDE FP	DDE Tn6 FP ctr	DDE Tn6 confirm
Cc1ccc(C)c2c1cc(C)c1nnc(SCC(=O)N3CCCc4ccccc43)n12	-1.2	2.1	0.1	-5.2	-1.3	1.8	x	x
COc1ccc(CC(=O)OCC(=O)N2CCCC(C)C2)cc1 (configuration not stated)	-6.1	0.4	-0.4	-1.7	-1.5	15.2*	-4.0	-7.7
CCN(Cc1cccs1)c1ncnc2ccc(-c3ccc4c(c3)OCO4)cc12	-177.5	-116.6	x	4.2	x	0.5	x	x
CC(=O)c1cccc(NC(=O)COC(=O)c2n[nH]c3ccccc23)c1	0.0	0.4	-0.1	-3.3	2.2	15.7*	6.3	-3.6
COc1ccc(OC)c(NS(=O)(=O)c2ccc(NC(C)=O)cc2)c1	1.4	-2.1	-0.1	7.6	8.8	15.6*	9.9	6.1
Cc1cc2ncc(S(=O)(=O)C(C)(C)C)c(N)n2n1	-4.5	-1.0	0.5	0.0	-13.7	16.6*	7.7	3.0
O=C(Nc1ccccc1C(F)(F)F)OCCN1C(=O)CCC12CCC(c1ccccc1)CC2 (configuration not stated)	0.5	2.0	-0.4	9.7	x	-0.8	x	x
Cc1ccc(-c2cc(C(=O)NN=Cc3cccc(OCc4ccccc4)c3)[nH]n2)cc1C	-1.4	1.2	2.5	-6.1	x	20.4*	7.9	16.4*
COc1ccc(NS(=O)(=O)c2ccc(NC(C)=O)cc2)c(OC)c1	-0.2	0.0	-0.1	-1.1	-3.7	5.7	x	x
Cc1cc(N)ccc1-n1c(C)ccc1C	-8.9	-6.2	-0.4	4.4	-9.5	154.0*	1.8	11.1
O=c1c2ccccc2n(Cc2ccccc2)n1[C@@H](Cc1ccccc1)Cn1cc(-c2ccc(-c3ccccc3)cc2)nn1	-0.1	-1.0	-1.4	-7.6	x	0.8	x	x
C[C@@H]1CCN(C2CC2)S(=O)(=O)c2ccc(N3CC[C@H](O)C3)cc2O1	-1.2	1.6	-1.0	-4.6	x	6.1	x	x
